# Experimental data taken from ChEMBL document CHEMBL6078712, “Triterpenoid phthalimides as selective anti-cancer agents targeting mitochondrial apoptosis” (Eur J Med Chem, 2025).
# Calls of active or inactive are those of the source. No cut-off for these calls is given here.
# How the values were obtained:
# [1] = Stability in human plasma assessed as compound remaining at 2 uM incubated for 60 mins by RF-MS analysis; assay type: ADME, cell-free; conditions: read-out: Stability
# How it was run: (§1)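 Human plasma stability, plasma protein binding and liver microsome stability, each run in triplicate. Error deviations below 10 %.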
# [2] = test system: K562; test: Cytotoxicity against human K562 cells assessed as inhibition of cell growth incubated for 72 hrs by MTS assay; assay type: functional, cell-based; conditions: K562, 72 h
# How it was run: (§2)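 MTS assay on eight human cancer lines and two non-tumour fibroblast lines. IC50 is the concentration that inhibits cell growth by 50 %. SD typically up to 15 % of the mean.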
# [3] = test system: CCRF-CEM; test: Inhibition of RNA synthesis in human CCRF-CEM cells at 1 times IC50 incubated for 24 hrs by BrU incorporation based flow cytometry; assay type: functional
# How it was run: (§3)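 Fixed in 1 % paraformaldehyde/0.05 % NP-40 (15 min at room temperature, then 4 °C overnight). Stained with cross-reacting anti-BrdU plus FITC secondary (45 min each), then PI/RNase A. Flow cytometry; % BrU-positive cells.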
# [4] = test system: CCRF-CEM; test: Induction of apoptosis in human CCRF-CEM cells assessed as upregulation of BID expression at 1 to 5 times IC50 incubated for 24 hrs by Western blotting analysis; assay type: functional, cell-based
# How it was run: (§4)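 30 µg protein per lane on SDS-PAGE, transferred to nitrocellulose, blocked in 5 % BSA/TBS-Tween. Primary antibodies overnight at 4 °C (Akt, P-Akt Ser473, STAT-3, caspase-3, PARP, cyclin D, cyclin A, Bcl-xL, Bak, Bid, Bim), then HRP secondary and ECL detection. GAPDH as loading control.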
# [5] = Cytotoxicity against human BJ cells assessed as inhibition of cell growth incubated for 72 hrs by MTS assay; assay type: toxicity, cell-based; how it was run: as §2
# [6] = test system: CEM-DNR; test: Cytotoxicity against human CEM-DNR cells assessed as inhibition of cell growth incubated for 72 hrs by MTS assay; assay type: functional, cell-based; how it was run: as §2
# [7] = test system: A549; test: Cytotoxicity against human A549 cells assessed as inhibition of cell growth incubated for 72 hrs by MTS assay; assay type: functional, cell-based; conditions: A549, 72 h; how it was run: as §2
# [8] = test system: CCRF-CEM; test: Induction of apoptosis in human CCRF-CEM cells assessed as early apoptotic cells at 5 times IC50 incubated for 24 hrs by Annexin V-FITC and PI staining based flow cytometric analysis (reference value: 2.1 %); assay type: functional
# How it was run: (§5)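 Washed in Ca2+-containing binding buffer, then stained 15 min at room temperature in the dark with Annexin V-FITC and propidium iodide (PI at half the kit-recommended level). Read at once by flow cytometry with a 488 nm laser, ≥10,000 cells. Debris excluded; quadrants viable, early apoptotic, late apoptotic/necrotic, necrotic. Three independent experiments.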
# [9] = test system: CCRF-CEM; test: Induction of apoptosis in human CCRF-CEM cells assessed as necrotic cells at 1 times IC50 incubated for 24 hrs by Annexin V-FITC and PI staining based flow cytometric analysis (reference value: 0.4 %); assay type: functional; how it was run: as §5
# [10] = test system: CCRF-CEM; test: Inhibition of RNA synthesis in human CCRF-CEM cells at 5 times IC50 incubated for 24 hrs by BrU incorporation based flow cytometry; assay type: functional; how it was run: as §3
# [11] = test system: CCRF-CEM; test: Induction of cell cycle arrest in human CCRF-CEM cells assessed as downregulation of total STAT3 expression at 1 to 5 times IC50 incubated for 24 hrs by Western blotting analysis; assay type: functional, cell-based; how it was run: as §4
# [12] = test system: CCRF-CEM; test: Induction of apoptosis in human CCRF-CEM cells assessed as viable cells at 5 times IC50 incubated for 24 hrs by Annexin V-FITC and PI staining based flow cytometric analysis (reference value: 97.4 %); assay type: functional; how it was run: as §5
# [13] = test system: CCRF-CEM; test: Inhibition of DNA synthesis in human CCRF-CEM cells at 1 times IC50 incubated for 24 hrs by BrdU incorporation based flow cytometry; assay type: functional
# How it was run: (§6)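 Fixed in ice-cold 70 % ethanol, DNA denatured in 2 M HCl for 30 min, neutralised with borax. Stained with anti-BrdU plus FITC secondary, then PI/RNase A for 1 h. Flow cytometry; % BrdU-positive cells.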
# [14] = Stability in human plasma assessed as compound remaining at 2 uM incubated for 15 mins by RF-MS analysis; assay type: ADME, cell-free; conditions: read-out: Stability; how it was run: as §1
# [15] = test system: CCRF-CEM; test: Induction of apoptosis in human CCRF-CEM cells assessed as late apoptotic cells at 1 times IC50 incubated for 24 hrs by Annexin V-FITC and PI staining based flow cytometric analysis (reference value: 0.4 %); assay type: functional; how it was run: as §5
# [16] = Stability in human plasma assessed as compound remaining at 2 uM incubated for 30 mins by RF-MS analysis; assay type: ADME, cell-free; conditions: read-out: Stability; how it was run: as §1
# [17] = test system: U2OS; test: Cytotoxicity against human U2OS cells assessed as inhibition of cell growth incubated for 72 hrs by MTS assay; assay type: functional, cell-based; how it was run: as §2
# [18] = test system: CCRF-CEM; test: Induction of cell cycle arrest in human CCRF-CEM cells assessed as downregulation of Cyclin D expression at 1 to 5 times IC50 incubated for 24 hrs by Western blotting analysis; assay type: functional, cell-based; how it was run: as §4
# [19] = test system: CCRF-CEM; test: Induction of apoptosis in human CCRF-CEM cells assessed as viable cells at 1 times IC50 incubated for 24 hrs by Annexin V-FITC and PI staining based flow cytometric analysis (reference value: 97.4 %); assay type: functional; how it was run: as §5
# [20] = test system: CCRF-CEM; test: Induction of cell cycle arrest in human CCRF-CEM cells assessed as downregulation of AKT phosphorylation at 5 times IC50 incubated for 24 hrs by Western blotting analysis; assay type: functional, cell-based; how it was run: as §4
# [21] = test system: CCRF-CEM; test: Induction of apoptosis in human CCRF-CEM cells assessed as necrotic cells at 5 times IC50 incubated for 24 hrs by Annexin V-FITC and PI staining based flow cytometric analysis (reference value: 0.4 %); assay type: functional; how it was run: as §5
# [22] = test system: CCRF-CEM; test: Induction of apoptosis in human CCRF-CEM cells assessed as upregulation of BIM expression at 1 to 5 times IC50 incubated for 24 hrs by Western blotting analysis; assay type: functional, cell-based; how it was run: as §4
# [23] = Plasma protein binding in human assessed as fraction bound at 10 uM incubated for 4 hrs by rapid equilibrium dialysis based RF-MS analysis; assay type: ADME, cell-free; conditions: read-out: PPB (converted); how it was run: as §1
# [24] = test system: HCT 116 TP53(-/-); test: Cytotoxicity against human HCT116-p53-null cells assessed as inhibition of cell growth incubated for 72 hrs by MTS assay; assay type: functional, cell-based; how it was run: as §2
# [25] = test system: CCRF-CEM; test: Cytotoxicity against human CCRF-CEM cells assessed as inhibition of cell growth incubated for 72 hrs by MTS assay; assay type: functional, cell-based; how it was run: as §2
# [26] = test system: CCRF-CEM; test: Inhibition of DNA synthesis in human CCRF-CEM cells at 5 times IC50 incubated for 24 hrs by BrdU incorporation based flow cytometry; assay type: functional; how it was run: as §6
# [27] = test system: CCRF-CEM; test: Induction of apoptosis in human CCRF-CEM cells assessed as downregulation of caspase-3 expression at 5 times IC50 incubated for 24 hrs by Western blotting analysis; assay type: functional, cell-based; how it was run: as §4
# [28] = test system: Mitochondrial membrane; test: Induction of mitochondrial membrane potential depolarization in human CCRF-CEM cells assessed as fold increase in fluorescence intensity incubated for 24 hrs by JC-1 staining based flow cytometry; assay type: cell membranes
# [29] = test system: CCRF-CEM; test: Induction of apoptosis in human CCRF-CEM cells assessed as early apoptotic cells at 1 times IC50 incubated for 24 hrs by Annexin V-FITC and PI staining based flow cytometric analysis (reference value: 2.1 %); assay type: functional; how it was run: as §5
# [30] = test system: CCRF-CEM; test: Induction of apoptosis in human CCRF-CEM cells assessed as late apoptotic cells at 5 times IC50 incubated for 24 hrs by Annexin V-FITC and PI staining based flow cytometric analysis (reference value: 0.4 %); assay type: functional; how it was run: as §5
# [31] = Cytotoxicity against human K562-Tax cells assessed as inhibition of cell growth incubated for 72 hrs by MTS assay; assay type: functional, cell-based; how it was run: as §2
# [32] = Metabolic stability in human liver microsomes assessed as parent compound remaining at 2 uM incubated for 60 mins in presence of NADPH by RF-MS analysis; assay type: ADME, Microsome; conditions: read-out: Stability; how it was run: as §1
# [33] = test system: CCRF-CEM; test: Induction of cell cycle arrest in human CCRF-CEM cells assessed as downregulation of Cyclin A expression at 5 times IC50 incubated for 24 hrs by Western blotting analysis; assay type: functional, cell-based; how it was run: as §4
# [34] = test system: CCRF-CEM; test: Induction of cell cycle arrest in human CCRF-CEM cells assessed as downregulation of AKT phosphorylation at 1 times IC50 incubated for 24 hrs by Western blotting analysis; assay type: functional, cell-based; how it was run: as §4
# [35] = test system: HCT-116; test: Cytotoxicity against human HCT-116 cells assessed as inhibition of cell growth incubated for 72 hrs by MTS assay; assay type: functional, cell-based; conditions: HCT-116, 72 h; how it was run: as §2
# [36] = Metabolic stability in human liver microsomes assessed as parent compound remaining at 2 uM incubated for 15 mins in presence of NADPH by RF-MS analysis; assay type: ADME, Microsome; conditions: read-out: Stability; how it was run: as §1
# [37] = Stability in human plasma assessed as compound remaining at 2 uM incubated for 120 mins by RF-MS analysis; assay type: ADME, cell-free; conditions: read-out: Stability; how it was run: as §1
# [38] = Metabolic stability in human liver microsomes assessed as parent compound remaining at 2 uM incubated for 30 mins in presence of NADPH by RF-MS analysis; assay type: ADME, Microsome; conditions: read-out: Stability; how it was run: as §1
# [39] = Cytotoxicity against human MRC5 cells assessed as inhibition of cell growth incubated for 72 hrs by MTS assay; assay type: toxicity, cell-based; how it was run: as §2
# [40] = test system: CCRF-CEM; test: Induction of cell cycle arrest in human CCRF-CEM cells assessed as increase in accumulation of G0/G1 phase at 1 times IC50 incubated for 24 hrs by RNase/PI staining based flow cytometry; assay type: functional
# How it was run: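 Propidium iodide staining and flow cytometry with a 488 nm laser, ≥10,000 intact cells. Phase proportions compared with untreated cells; SEM of three independent experiments.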
smiles,measurement,setting,value
CC(=O)O[C@H]1CC[C@]2(C)[C@H]3CC[C@@H]4[C@H]5[C@H](c6cc7c(c(-c8ccccc8)c6)C(=O)N(c6nccs6)C7=O)CC[C@]5(C(=O)O)CC[C@@]4(C)[C@]3(C)CC[C@H]2C1(C)C,"remaining at 1 h, 2 µM",[1],96%
same,IC50,[2],21.4 µM
same,inhibition (INH),[3],28%
same,Activity,[4],Active
same,IC50 at 72 h,[5],31.7 µM
same,IC50,[6],30.5 µM
same,IC50,[7],20.8 µM
same,Activity,[8],6%
same,Activity,[9],0%
same,inhibition (INH),[10],36.1%
same,Activity,[11],Active
same,Activity,[12],90.8%
same,inhibition (INH),[13],37.2%
same,"remaining at 0.25 h, 2 µM",[14],98%
same,Activity,[15],2.6%
same,"remaining at 0.5 h, 2 µM",[16],95%
same,IC50,[17],16.8 µM
same,Activity,[18],Active
same,Activity,[19],92.3%
same,Activity,[20],Active
same,Activity,[21],0%
same,Activity,[22],Active
same,"fraction unbound at 4 h, 10 µM",[23],0.425
same,IC50,[24],18.6 µM
same,IC50,[25],2.52 µM
same,inhibition (INH),[26],18.5%
same,Activity,[27],Active
same,Activity,[28],Dose-dependent-effect
same,Activity,[29],5.1%
same,Activity,[30],3.2%
same,IC50,[31],24.5 µM
same,"remaining at 1 h, 2 µM",[32],98%
same,Activity,[33],Active
same,Activity,[34],Active
same,IC50,[35],13.1 µM
same,"remaining at 0.25 h, 2 µM",[36],103%
same,"remaining at 2 h, 2 µM",[37],85%
same,"remaining at 0.5 h, 2 µM",[38],104%
same,IC50 at 72 h,[39],27.8 µM
same,Activity,[40],Active; Slight Increased Activity Observed
